Test results from ChEMBL document CHEMBL1153726, “Synthesis and anticancer activity of sclerophytin-inspired hydroisobenzofurans” (Bioorg Med Chem Lett, 2009).

Key:
Type in all cases: functional
[1] = test system: T47D; assay: Growth inhibition of human T47D cells at 1 nM after 96 hrs by MTT assay; parameters: scale not given: the % may be the effect or the level left
[2] = Growth inhibition of human Hs 578T cells at 1 nM after 96 hrs by MTT assay; parameters: scale not given: the % may be the effect or the level left
[3] = test system: NCI/ADR-RES; assay: Growth inhibition of human NCI/ADR-RES cells at 1 nM after 96 hrs by MTT assay; parameters: scale not given: the % may be the effect or the level left
[4] = test system: OVCAR-8; assay: Growth inhibition of human OVCAR8 cells at 1 nM after 96 hrs by MTT assay; parameters: scale not given: the % may be the effect or the level left
[5] = test system: MDA-MB-435; assay: Growth inhibition of human MDA-MB-435 cells at 1 nM after 96 hrs by MTT assay; parameters: scale not given: the % may be the effect or the level left
[6] = test system: M14; assay: Growth inhibition of human M14 cells at 1 nM after 96 hrs by MTT assay; parameters: scale not given: the % may be the effect or the level left
[7] = test system: NCI-H522; assay: Growth inhibition of human NCI-H522 cells at 1 nM after 96 hrs by MTT assay; parameters: scale not given: the % may be the effect or the level left
[8] = test system: NCI-H460; assay: Growth inhibition of human NCI-H460 cells at 1 nM after 96 hrs by MTT assay; parameters: scale not given: the % may be the effect or the level left
[9] = Growth inhibition of human RPMI8266 cells at 1 nM after 96 hrs by MTT assay; parameters: scale not given: the % may be the effect or the level left
[10] = test system: BT-549; assay: Growth inhibition of human BT549 cells at 10 uM after 96 hrs by MTT assay; parameters: scale not given: the % may be the effect or the level left
[11] = test system: ACHN; assay: Growth inhibition of human ACHN cells at 10 uM after 96 hrs by MTT assay; parameters: scale not given: the % may be the effect or the level left
[12] = test system: 786-0; assay: Growth inhibition of human 786-0 cells at 10 uM after 96 hrs by MTT assay; parameters: scale not given: the % may be the effect or the level left
[13] = test system: OVCAR-5; assay: Growth inhibition of human OVCAR5 cells at 10 uM after 96 hrs by MTT assay; parameters: scale not given: the % may be the effect or the level left
[14] = test system: IGROV-1; assay: Growth inhibition of human IGROV1 cells at 10 uM after 96 hrs by MTT assay; parameters: scale not given: the % may be the effect or the level left
[15] = test system: UACC-62; assay: Growth inhibition of human UACC62 cells at 10 uM after 96 hrs by MTT assay; parameters: scale not given: the % may be the effect or the level left
[16] = test system: SK-MEL-5; assay: Growth inhibition of human SK-MEL-5 cells at 10 uM after 96 hrs by MTT assay; parameters: scale not given: the % may be the effect or the level left
[17] = test system: M14; assay: Growth inhibition of human M14 cells at 10 uM after 96 hrs by MTT assay; parameters: scale not given: the % may be the effect or the level left
[18] = test system: U-251; assay: Growth inhibition of human U251 cells at 10 uM after 96 hrs by MTT assay; parameters: scale not given: the % may be the effect or the level left
[19] = test system: A549; assay: Growth inhibition of human A549 cells at 10 uM after 96 hrs by MTT assay; parameters: scale not given: the % may be the effect or the level left
[20] = test system: HL-60(TB); assay: Growth inhibition of human HL-60(TB) cells at 10 uM after 96 hrs by MTT assay; parameters: scale not given: the % may be the effect or the level left
[21] = test system: CCRF-CEM; assay: Growth inhibition of human CCRF-CEM cells at 10 uM after 96 hrs by MTT assay; parameters: scale not given: the % may be the effect or the level left
[22] = test system: HT-29; assay: Growth inhibition of human HT-29 cells at 10 nM after 96 hrs by MTT assay; parameters: scale not given: the % may be the effect or the level left
[23] = test system: SW-620; assay: Growth inhibition of human SW620 cells after 96 hrs by MTT assay; details: SW-620, 96 h
Outline: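 Tested in the NCI 60-cell-line panel in five-dose format; GI50 and LC50 values reported for each cell line.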

[24] = test system: A498; assay: Growth inhibition of human A498 cells after 96 hrs by MTT assay; details: A498, 96 h
[25] = test system: DU-145; assay: Growth inhibition of human DU145 cells after 96 hrs by MTT assay; details: DU-145, 96 h
[26] = test system: HCT-116; assay: Growth inhibition of human HCT116 cells after 96 hrs by MTT assay; details: HCT-116, 96 h
Outline: (§1)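 Run in the NCI 60 human tumour cell line panel as a five-dose assay. GI50 and LC50 were reported for each cell line.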

[27] = test system: NCI-H322M; assay: Growth inhibition of human NCI-H322M cells after 96 hrs by MTT assay; outline: as §1
[28] = test system: RXF 393; assay: Growth inhibition of human RXF393 cells at 1 uM after 96 hrs by MTT assay; parameters: scale not given: the % may be the effect or the level left
[29] = test system: NCI/ADR-RES; assay: Growth inhibition of human NCI/ADR-RES cells at 1 uM after 96 hrs by MTT assay; parameters: scale not given: the % may be the effect or the level left
[30] = test system: SN12C; assay: Growth inhibition of human SN12C cells at 100 nM after 96 hrs by MTT assay; parameters: scale not given: the % may be the effect or the level left
[31] = test system: OVCAR-4; assay: Growth inhibition of human OVCAR4 cells at 100 nM after 96 hrs by MTT assay; parameters: scale not given: the % may be the effect or the level left
[32] = test system: M14; assay: Growth inhibition of human M14 cells at 100 nM after 96 hrs by MTT assay; parameters: scale not given: the % may be the effect or the level left
[33] = test system: SF-539; assay: Growth inhibition of human SF539 cells at 100 nM after 96 hrs by MTT assay; parameters: scale not given: the % may be the effect or the level left
[34] = test system: KM12; assay: Growth inhibition of human KM12 cells at 100 nM after 96 hrs by MTT assay; parameters: scale not given: the % may be the effect or the level left
[35] = test system: NCI-H23; assay: Growth inhibition of human NCI-H23 cells at 100 nM after 96 hrs by MTT assay; parameters: scale not given: the % may be the effect or the level left
[36] = test system: MOLT-4; assay: Growth inhibition of human MOLT4 cells at 100 nM after 96 hrs by MTT assay; parameters: scale not given: the % may be the effect or the level left
[37] = test system: BT-549; assay: Growth inhibition of human BT549 cells at 10 nM after 96 hrs by MTT assay; parameters: scale not given: the % may be the effect or the level left
[38] = test system: OVCAR-5; assay: Growth inhibition of human OVCAR5 cells at 10 nM after 96 hrs by MTT assay; parameters: scale not given: the % may be the effect or the level left
[39] = test system: OVCAR-4; assay: Growth inhibition of human OVCAR4 cells at 10 nM after 96 hrs by MTT assay; parameters: scale not given: the % may be the effect or the level left
[40] = test system: UACC-62; assay: Growth inhibition of human UACC62 cells at 10 nM after 96 hrs by MTT assay; parameters: scale not given: the % may be the effect or the level left
[41] = test system: SK-MEL-28; assay: Growth inhibition of human SK-MEL-28 cells at 10 nM after 96 hrs by MTT assay; parameters: scale not given: the % may be the effect or the level left
[42] = test system: UACC-257; assay: Growth inhibition of human UACC257 cells at 1 uM after 96 hrs by MTT assay; parameters: scale not given: the % may be the effect or the level left
[43] = test system: M14; assay: Growth inhibition of human M14 cells at 1 uM after 96 hrs by MTT assay; parameters: scale not given: the % may be the effect or the level left
[44] = test system: NCI-H460; assay: Growth inhibition of human NCI-H460 cells at 1 uM after 96 hrs by MTT assay; parameters: scale not given: the % may be the effect or the level left
[45] = read-out: LC50 (the source's name)
[46] = read-out: Log10GI50 (converted)
[47] = read-out: Log10LC50 (converted)

C=C(C)[C@H]1CC=C(C)C2=CO[C@@H](c3ccccc3F)[C@@H]21
Activity [1]: 98% | Activity [2]: 83% | Activity [3]: 105% | Activity [4]: 99% | Activity [5]: 92% | Activity [6]: 97% | Activity [7]: 82% | Activity [8]: 97% | Activity [9]: 78% | Activity [10]: 112.93% | Activity [11]: 93.56% | Activity [12]: 93.62% | Activity [13]: 100.16% | Activity [14]: 65.74% | Activity [15]: 54.63% | Activity [16]: 84.67% | Activity [17]: 102.54% | Activity [18]: 97.35% | Activity [19]: 71.63% | Activity [20]: 44.43% | Activity [21]: 68.96% | Activity [22]: 92% | GI50 ([23]; read-out: GI50): 4.49 µM | CC50 [23, 45]: 43.4 µM | GI50 [23, 46]: 4.47 µM | CC50 [23, 47]: 43.7 µM | TGI ([23]; read-out: Log10TGI (converted)): 15.8 µM | TGI ([23]; read-out: TGI): 15.9 µM | GI50 ([24]; read-out: GI50): 2.34 µM | CC50 [24, 45]: 26.5 µM | GI50 [24, 46]: 2.34 µM | CC50 [24, 47]: 26.3 µM | TGI ([24]; read-out: Log10TGI (converted)): 7.08 µM | TGI ([24]; read-out: TGI): 7.07 µM | GI50 ([25]; read-out: GI50): 5.53 µM | CC50 [25, 45]: 94.5 µM | GI50 [25, 46]: 5.5 µM | CC50 [25, 47]: 95.5 µM | TGI ([25]; read-out: Log10TGI (converted)): 26.3 µM | TGI ([25]; read-out: TGI): 26.1 µM | GI50 ([26]; read-out: GI50): 3 µM | CC50 [26, 45]: 36.9 µM | GI50 [26, 46]: 3.02 µM | CC50 [26, 47]: 37.2 µM | TGI ([26]; read-out: Log10TGI (converted)): 13.5 µM | TGI ([26]; read-out: TGI): 13.6 µM | GI50 ([27]; read-out: GI50): 9.5 µM | CC50 [27, 45]: 54.6 µM | GI50 [27, 46]: 9.55 µM | CC50 [27, 47]: 55 µM | TGI ([27]; read-out: Log10TGI (converted)): 23.4 µM | TGI ([27]; read-out: TGI): 23.2 µM | Activity [28]: 44% | Activity [29]: 26% | Activity [30]: 79% | Activity [31]: 76% | Activity [32]: 80% | Activity [33]: 84% | Activity [34]: 90% | Activity [35]: 85% | Activity [36]: 81% | Activity [37]: 84% | Activity [38]: 84% | Activity [39]: 86% | Activity [40]: 81% | Activity [41]: 93% | Activity [42]: 44% | Activity [43]: 43% | Activity [44]: 31%
